# Activity calls are given as the source filed them. The rule behind the calls is not given here.
# Legend:
# Bacillus subtilis [1] = assay: Antibacterial activity against Bacillus subtilis bearing FtsZ V307R mutant by broth microdilution method; type: functional
# Staphylococcus aureus [2] = assay: Antibacterial activity against Staphylococcus aureus by broth microdilution method; type: functional
# Bacillus subtilis [3] = assay: Antibacterial activity against Bacillus subtilis bearing FtsZ G196A mutant by broth microdilution method; type: functional
# Bacillus subtilis [4] = assay: Antibacterial activity against Bacillus subtilis bearing FtsZ A47P mutant by broth microdilution method; type: functional
# Bacillus subtilis [5] = assay: Antibacterial activity against Bacillus subtilis bearing FtsZ V307H mutant by broth microdilution method; type: functional
# Bacillus subtilis [6] = assay: Antibacterial activity against Bacillus subtilis by broth microdilution method; type: functional
# Staphylococcus aureus [7] = assay: Antibacterial activity against Staphylococcus aureus bearing FtsZ G196A mutant by broth microdilution method; type: functional
# Staphylococcus aureus [8] = assay: Antibacterial activity against Staphylococcus aureus Smith ATCC 19636 in CD1 mouse septicemia model assessed as survival at 30 mg/kg, iv after 7 days relative to control; type: functional; settings: 168 h
# Outline: (§1)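 At 1 h post-infection they received a single SC or IV dose of 3, 10 or 30 mg/kg. Controls were vehicle only and vancomycin 3 mg/kg by the same route. Mortality was recorded daily for 7 days, and ED50 was derived from dose-dependent survival.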
# [9] = test system: Staphylococcus saprophyticus; assay: Antibacterial activity against Staphylococcus saprophyticus by broth microdilution method; type: functional
# Staphylococcus aureus [10] = assay: Antibacterial activity against Staphylococcus aureus Smith ATCC 19636 in CD1 mouse septicemia model assessed as survival at 30 mg/kg, sc after 7 days relative to control; type: functional; settings: 168 h, route subcutaneous; outline: as §1
# [11] = test system: Staphylococcus haemolyticus; assay: Antibacterial activity against Staphylococcus haemolyticus by broth microdilution method; type: functional
# Staphylococcus aureus [12] = assay: Bactericidal activity against Staphylococcus aureus ATCC 29213 assessed as logarithmic reduction in viable cell numbers at >= MIC after 24 hrs; type: functional
# Escherichia coli = assay: Antibacterial activity against Escherichia coli by broth microdilution method; type: functional
# Staphylococcus aureus [13] = assay: Bactericidal activity against Staphylococcus aureus ATCC 29213 assessed as reduction in cell viability at 2 ug/ml within 24 hrs by serial dilution method
# Staphylococcus hominis = assay: Antibacterial activity against Staphylococcus hominis by broth microdilution method; type: functional
# Bos taurus [14] = organism: Bos taurus; assay: Enhancement of bovine brain tubulin polymerization at 64 ug/ml
# Staphylococcus aureus [15] = assay: Antibacterial activity against multidrug-resistant Staphylococcus aureus by broth microdilution method; type: functional
# Bacillus subtilis [16] = assay: Inhibition of cell division in Bacillus subtilis 168 assessed as elongation of cells at 2 ug/ml by phase contrast microscopy; type: functional, organism-based; settings: subsp. subtilis str. 168
# Outline: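 B. subtilis 168 cells grown with or without compound at 2 μg/ml; cell morphology examined by phase-contrast microscopy.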
# Staphylococcus aureus [17] = assay: Antibacterial activity against Staphylococcus aureus bearing FtsZ N263K mutant by broth microdilution method; type: functional
# Streptococcus pneumoniae = assay: Antibacterial activity against Streptococcus pneumoniae by broth microdilution method; type: functional
# Haemophilus influenzae = assay: Antibacterial activity against Haemophilus influenzae by broth microdilution method; type: functional
# Bos taurus [18] = organism: Bos taurus; assay: Inhibition of bovine brain tubulin polymerization at 64 ug/ml
# Staphylococcus aureus [19] = assay: Antibacterial activity against Staphylococcus aureus bearing FtsZ G193D mutant by broth microdilution method; type: functional
# HepG2 = assay: Cytotoxicity against human HepG2 cells; type: cell-based
# Enterococcus faecalis = assay: Antibacterial activity against Enterococcus faecalis by broth microdilution method; type: functional
# Staphylococcus aureus [20] = assay: Inhibition of cell division in Staphylococcus aureus ATCC 29213 assessed as enlargement of cells at 2 ug/ml by phase contrast microscopy; type: functional, organism-based
# Outline: (§2)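 S. aureus ATCC 29213 cells grown with or without compound at 2 μg/ml; cell morphology examined by phase-contrast microscopy.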
# [21] = target: T1, Cell division protein FtsZ (Staphylococcus aureus) (UniProt P0A031); assay: (§3) Inhibition of Staphylococcus aureus FtsZ GTPase activity
# T1 sequence (whole entry): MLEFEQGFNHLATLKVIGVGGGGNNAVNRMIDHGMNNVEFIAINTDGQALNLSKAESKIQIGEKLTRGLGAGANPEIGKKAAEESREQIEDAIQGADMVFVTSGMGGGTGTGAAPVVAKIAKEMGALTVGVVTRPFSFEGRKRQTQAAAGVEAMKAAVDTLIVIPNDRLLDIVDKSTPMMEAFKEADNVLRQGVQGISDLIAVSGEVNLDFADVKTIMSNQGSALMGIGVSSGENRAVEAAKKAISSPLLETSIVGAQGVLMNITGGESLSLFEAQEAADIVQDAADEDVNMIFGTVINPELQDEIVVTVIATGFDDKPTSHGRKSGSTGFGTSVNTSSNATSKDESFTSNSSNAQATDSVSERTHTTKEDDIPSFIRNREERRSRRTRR
# Outline: (§4)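 S. aureus FtsZ cloned, overexpressed and purified; in vitro GTPase activity measured across a compound concentration series; IC50 derived from concentration-dependent inhibition.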
# [22] = target: T2, Cell division protein FtsZ (Staphylococcus aureus, UniProt P0A031); assay: as §3; outline: as §4
# T2 sequence (P0A031 whole entry): T1 sequence (whole entry)
# [23] = target: T3, Cell division protein FtsZ (Bacillus subtilis (strain 168)) (UniProt P17865); assay: Inhibition of GFP-FtsZ localization in Bacillus subtilis 2020 assessed as protein mislocalization to assemble into cytokinetic ring at 8 ug/ml by florescence microscopy
# T3 sequence (whole entry): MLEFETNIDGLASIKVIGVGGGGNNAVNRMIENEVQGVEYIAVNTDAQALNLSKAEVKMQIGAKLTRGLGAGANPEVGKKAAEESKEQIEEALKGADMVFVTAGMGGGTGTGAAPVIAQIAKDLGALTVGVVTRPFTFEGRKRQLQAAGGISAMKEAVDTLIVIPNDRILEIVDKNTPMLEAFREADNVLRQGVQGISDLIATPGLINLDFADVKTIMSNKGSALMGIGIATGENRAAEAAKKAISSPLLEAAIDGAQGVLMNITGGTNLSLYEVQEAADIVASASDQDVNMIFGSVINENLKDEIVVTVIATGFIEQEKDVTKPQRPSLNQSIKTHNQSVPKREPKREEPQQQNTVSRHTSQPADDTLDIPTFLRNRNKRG
# Outline: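 B. subtilis 2020 carrying gfp-ftsZ cultured with or without compound at 8 μg/ml; FtsZ localization visualized by fluorescence microscopy.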
# Staphylococcus aureus [24] = assay: Antibacterial activity against Staphylococcus aureus bearing FtsZ G266S mutant by broth microdilution method; type: functional
# Saccharomyces cerevisiae = assay: Antifungal activity against Saccharomyces cerevisiae by broth microdilution method; type: functional
# Staphylococcus aureus [25] = assay: Antibacterial activity against Staphylococcus aureus Smith ATCC 19636 in ip dosed CD1 mouse septicemia model assessed as survival administered 1 hr postinfection measured after 7 days; type: functional
# [26] = test system: Staphylococcus epidermidis; assay: Antibacterial activity against Staphylococcus epidermidis by broth microdilution method; type: functional
# [27] = test system: Staphylococcus lugdunensis; assay: Antibacterial activity against Staphylococcus lugdunensis by broth microdilution method; type: functional
# Staphylococcus aureus [28] = assay: Antibacterial activity against Staphylococcus aureus Smith ATCC 19636 in iv dosed CD1 mouse septicemia model assessed as survival after 7 days; type: functional; outline: as §1
# Pseudomonas aeruginosa = assay: Antibacterial activity against Pseudomonas aeruginosa by broth microdilution method; type: functional
# Staphylococcus warneri = assay: Antibacterial activity against Staphylococcus warneri by broth microdilution method; type: functional
# Staphylococcus aureus [29] = assay: Antibacterial activity against methicillin-resistant Staphylococcus aureus by broth microdilution method; type: functional
# Staphylococcus aureus [30] = assay: Inhibition of cell division in Staphylococcus aureus ATCC 29213 assessed as enlargement of cells at 2 ug/ml within 2 hrs by phase contrast microscopy; type: functional, organism-based; outline: as §2
# Staphylococcus aureus [31] = assay: Antibacterial activity against Staphylococcus aureus bearing FtsZ R191P mutant by broth microdilution method; type: functional
# Staphylococcus aureus [32] = assay: Antibacterial activity against Staphylococcus aureus Smith ATCC 19636 in sc dosed CD1 mouse septicemia model assessed as survival after 7 days; type: functional; outline: as §1
# Staphylococcus aureus [33] = assay: Antibacterial activity against Staphylococcus aureus bearing FtsZ V214F mutant by broth microdilution method; type: functional
# Bos taurus [34] = organism: Bos taurus; assay: Enhancement of bovine brain tubulin polymerization at 25 uM
# Bacillus subtilis [35] = assay: Inhibition of cell division in Bacillus subtilis 168 at 50 uM by phase contrast microscopy; type: functional, organism-based; settings: subsp. subtilis str. 168
smiles,measurement,setting,value
COc1cccc(C(N)=O)c1,MIC,Bacillus subtilis [1],> 8190 µg/mL
same,MIC,Staphylococcus aureus [2],2050 µg/mL
same,MIC,Bacillus subtilis [3],1020 µg/mL
same,MIC,Bacillus subtilis [4],> 8190 µg/mL
same,MIC,Bacillus subtilis [5],4100 µg/mL
same,MIC,Bacillus subtilis [6],2050 µg/mL
NC(=O)c1c(F)ccc(OCc2nc3cc(Cl)cnc3s2)c1F,MIC,Staphylococcus aureus [7],> 512 µg/mL
same,survival at 30 mg/kg,Staphylococcus aureus [8],100%
same,MIC,[9],1 µg/mL
same,MIC,Bacillus subtilis [1],8 µg/mL
same,survival at 30 mg/kg,Staphylococcus aureus [10],100%
same,MIC,[11],0.5 µg/mL
same,Activity,Staphylococcus aureus [12],>3
same,MIC,Escherichia coli,> 64 µg/mL
same,Activity,Staphylococcus aureus [13],Active
same,MIC,Staphylococcus aureus [2],1 µg/mL
same,MIC,Staphylococcus hominis,1 µg/mL
same,Activity,Bos taurus [14],inactive
same,MIC,Staphylococcus aureus [15],1 µg/mL
same,Activity,Bacillus subtilis [16],Active
same,MIC,Bacillus subtilis [3],> 64 µg/mL
same,MIC,Staphylococcus aureus [17],> 512 µg/mL
same,MIC,Streptococcus pneumoniae,> 64 µg/mL
same,MIC,Haemophilus influenzae,> 64 µg/mL
same,Activity,Bos taurus [18],inactive
same,MIC,Staphylococcus aureus [19],> 512 µg/mL
same,IC50,HepG2,> 64 µg/mL
same,MIC,Enterococcus faecalis,> 64 µg/mL
same,Activity,Staphylococcus aureus [20],Active
same,Activity,[21],Dose-dependent effect
same,IC50,[22],155 nM
same,Activity,[23],Active
same,MIC,Staphylococcus aureus [24],> 512 µg/mL
same,MIC,Bacillus subtilis [4],1 µg/mL
same,MIC,Saccharomyces cerevisiae,> 64 µg/mL
same,MIC,Bacillus subtilis [5],2 µg/mL
same,ED50,Staphylococcus aureus [25],3.1 mg/kg
same,MIC,[26],1 µg/mL
same,MIC,[27],1 µg/mL
same,Activity,Staphylococcus aureus [28],Dose-dependent effect
same,ED50,Staphylococcus aureus [28]; 168 h,10.2 mg/kg
same,MIC,Pseudomonas aeruginosa,> 64 µg/mL
same,MIC,Staphylococcus warneri,1 µg/mL
same,MIC,Staphylococcus aureus [29],1 µg/mL
same,MIC,Bacillus subtilis [6],0.5 µg/mL
same,Activity,Staphylococcus aureus [30],Active
same,MIC,Staphylococcus aureus [31],> 512 µg/mL
same,Activity,Staphylococcus aureus [32],Dose-dependent effect
same,ED50,Staphylococcus aureus [32]; 168 h,7.3 mg/kg
same,MIC,Staphylococcus aureus [33],> 512 µg/mL
CC(=O)O[C@H]1C(=O)[C@@]2(C)[C@H]([C@H](OC(=O)c3ccccc3)[C@]3(O)C[C@H](OC(=O)[C@H](O)[C@@H](NC(=O)c4ccccc4)c4ccccc4)C(C)=C1C3(C)C)[C@]1(OC(C)=O)CO[C@@H]1C[C@@H]2O,Activity,Bos taurus [34],Active
same,Activity,Bacillus subtilis [35],inactive
